From paper PMC10461461 (Protein Science : A Publication of the Protein Society, 2023)
Marks after values point to notes of the source that are not given here. Where no end group is shown, it is not given here.

Tests used:
[1] = tested on: HSC3 cells expressing PTPRJ ectopically; assay: Cell viability assay; format: cell-based, human; conditions: 72 h recovery, MTT, n = 9
In short: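 HSC3 cells engineered to express wild-type PTPRJ, grown in high-glucose DMEM with 10% FBS at 37°C and 5% CO₂, seeded at 5000 cells/well overnight. Peptide in serum-free medium for 5 min at 37°C. Medium then acidified to target pH with citric acid-buffered medium (pH 2.0) for 10 min. Cells washed, then 72 h recovery in complete DMEM. MTT read-out, normalized to medium-only pH 7.4 cells. […]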

[2] = Solubility in aqueous buffer; format: physicochemical; conditions: peptides solubilized to 20 μM in 5 mM sodium phosphate pH 8.0
HSC3 cells = assay: Lactate dehydrogenase release assay; format: cell-based, human; conditions: 10 μM, 1 h, pH 7.4, 5.5 or 5.0, mean ± S.D., n = 3
[3] = Tryptophan fluorescence emission maximum; format: physicochemical; conditions: POPC LUVs, pH 8.0 and pH 4.0, Trp fluorescence
[4] = pH at which 50% of peptides are in the α-helical membrane inserted state; ref Vasquez-Montes et al. (2018); cited from earlier work
[5] = tested on: EGFR phosphorylation (Tyr-1068 and Tyr-1173) in HSC3 cells expressing wild-type PTPRJ; conditions: 10 μM, 1-h treatment; ref Bloch et al., 2019; cited from earlier work
[6] = tested on: HSC3 cells ectopically expressing PTPRJ; conditions: 10 μM, 1-h treatment; ref Bloch et al., 2019; cited from earlier work
[7] = tested on: EGFR phosphorylation (Tyr-1068 and Tyr-1173) in HSC3 cells expressing wild-type PTPRJ; assay: EGFR Tyr phosphorylation level by immunoblotting; format: cell-based, human; conditions: 10 μM, 10 min, indicated pHs (7.4, 5.5, 5.0), then EGF
In short: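 HSC3 cells engineered to express wild-type PTPRJ, seeded and grown overnight, then serum-starved 2 h. Peptide in serum-free medium for 5 min at 37°C; medium acidified with citrate-buffered medium (pH 2.0) to reach final 10 μM; 10 min at 37°C; then EGF 10 ng/mL for 10 min. Lysates immunoblotted for pY1068, pY1173 and total EGFR; chemiluminescence; densitometric phospho/total ratio, mean values.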

[8] = tested on: HSC3 cells ectopically expressing PTPRJ; assay: Wound healing scratch assay; format: cell-based, human; conditions: 10 μM, 10 min, n = 8-11
In short: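 PTPRJ-expressing HSC3 monolayers, confluent at 24 h, serum-starved 2 h. Peptide added in serum-free medium at pH 7.4 (5 min, 37°C), then pH lowered with citrate-buffered medium (pH 2.0) to reach final concentration; 10 min exposure. Monolayer scratched, then complete medium with EGF 50 ng/mL, 37°C, 10 h. Closure taken as percent area change from start to end, normalized to cells treated at pH 7.4.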

Sequence: DDTTLLLLSEIGAGMWVSLVELIADADEG [hybrid7]
- cell viability ([1]; pH 5.5, 10 μM, 10 min treatment): 20%
- solubility in aqueous buffer [2]: readily soluble in aqueous buffer
- release of LDH (membrane integrity) (HSC3 cells): Neither hybrid7 nor low pH treatment causes a significant release of LDH

Sequence: DDDDDDTTLLLLS DIGA IMWVSLVDLIADADEG [hybrid1]
- partitioning into the lipid bilayer [3]: does not partition into the lipid bilayer

Sequence: AAEQNPIYWARYDWLFTTPLLLLDLALLVDADEGG [pHLIP(WT‐Ala)]
- pK50 [4]: 6.1 ^b

Sequence: KKTTLLLL S SIG A IMW V SLVCLIAVKGSNKK [RJbinder]
- decrease in phosphorylation at Tyr-1068 and Tyr-117 [5]: 20%–30%
- decrease in cell migration [6]: 20%

Sequence: AAEQNPIYWARYDWLFTTGLLLLDLALLVDADEGG [pHLIP(P20G)]
- pK50 [4]: 7.2 ^b

Sequence: DDTTLLLLSEIGLGMWVSLVELIADADEG [hybrid7‐control]
- effect on cell viability ([1]; pH 7.4 or 5.5, 10 min treatment): had no effect at either high or acidic pH
- change in EGFR phosphorylation level [7]: no changes in phosphorylation level
- decrease / inhibition in cell migration (wound closure) ([8]; pH 5.0, EGF 50 ng/mL 10 h): 30%
- effect on cell migration (wound closure) ([8]; pH 5.5, EGF 50 ng/mL 10 h): does not result in any effect
